Active and inactive are the calls of the source. The rule behind the calls is not given here.
What was measured:
[1] = Induction of lambda-bacteriophage expression in Escherichia coli assessed as induction of plaques at 3.1 ug/ml relative to control; type: functional, Enterobacteria phage lambda
Klebsiella pneumoniae = assay: Antibacterial activity against Klebsiella pneumoniae assessed as zone of inhibition by disk-plate assay; type: functional
Micrococcus luteus = assay: Antibacterial activity against Sarcina lutea assessed as zone of inhibition by disk-plate assay; type: functional
Bacillus subtilis = assay: Antibacterial activity against Bacillus subtilis assessed as zone of inhibition by disk-plate assay; type: functional
Staphylococcus aureus [2] = assay: Antibacterial activity against Staphylococcus aureus 209P assessed as zone of inhibition by disk-plate assay; type: functional
[3] = system: Mycolicibacterium smegmatis; assay: Antibacterial activity against Mycobacterium smegmatis 607 assessed as zone of inhibition by disk-plate assay; type: functional
[4] = (§1) Induction of lambda-bacteriophage expression in Escherichia coli assessed as induction of plaques at 0.2 ug/ml relative to control; type: functional, Enterobacteria phage lambda
Escherichia coli [5] = assay: Antibacterial activity against Escherichia coli K-12 assessed as zone of inhibition by disk-plate assay; type: functional
Enterococcus faecalis = assay: Antibacterial activity against Streptococcus faecalis P1377 assessed as zone of inhibition by disk-plate assay; type: functional
Escherichia coli [6] = assay: Antibacterial activity against Escherichia coli B A9885 assessed as zone of inhibition by disk-plate assay; type: functional
[7] = (§2) Induction of lambda-bacteriophage expression in Escherichia coli assessed as induction of plaques at 0.8 ug/ml relative to control; type: functional, Enterobacteria phage lambda
Staphylococcus aureus [8] = assay: Antibacterial activity against Staphylococcus aureus Smith P assessed as zone of inhibition by disk-plate assay; type: functional
[9] = Induction of lambda-bacteriophage expression in Escherichia coli assessed as induction of plaques at 0.0125 ug/ml relative to control; type: functional, Enterobacteria phage lambda
P388 [10] = assay: Antitumor activity against mouse P388 cells allografted CDF mouse assessed as increase in maximum survival time at 12.8 mg/kg treated on days 1 and 5 following tumor implantation relative to saline treated control; type: functional, organism-based; parameters: dose 12.8 mg/kg
Method in brief: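 CDF male mice inoculated intraperitoneally with 10⁶ P388 ascites leukemia cells. Compound given at 12.8 mg/kg on days 1 and 5 after tumor inoculum. Six mice per compound group and ten mice in the saline control group. Read-out is percent increase in maximum survival time over the saline controls.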

[11] = (§3) Induction of lambda-bacteriophage expression in Escherichia coli assessed as induction of plaques at 0.05 ug/ml relative to control; type: functional, Enterobacteria phage lambda
[12] = Induction of lambda-bacteriophage expression in Escherichia coli assessed as induction of plaques at 0.003 ug/ml relative to control; type: functional, Enterobacteria phage lambda
Escherichia coli [13] = assay: Toxicity in lambda-bacteriophage infected Escherichia coli at 0.8 ug/ml; type: organism-based; details: in vivo
Escherichia coli [14] = assay: Toxicity in lambda-bacteriophage infected Escherichia coli at 0.05 ug/ml; type: organism-based; details: in vivo
P388 [15] = assay: Antitumor activity against mouse P388 cells allografted CDF mouse assessed as increase in maximum survival time at 3.2 mg/kg treated on days 1 and 5 following tumor implantation relative to saline treated control; type: functional
Method in brief: (§4)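 Male CDF mice implanted intraperitoneally with 10⁶ P388 ascites leukemia cells; compound given on days 1 and 5 after tumor inoculum. Increase in maximum survival time calculated against saline-treated controls. Six mice per treated group, ten mice in the control group.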

[16] = system: Enterobacteria phage lambda; assay: as §1; type: functional
[17] = system: Enterobacteria phage lambda; assay: as §3; type: functional
Escherichia coli [18] = assay: Toxicity in lambda-bacteriophage infected Escherichia coli at 0.2 ug/ml; type: organism-based; details: in vivo
Escherichia coli [19] = assay: Toxicity in lambda-bacteriophage infected Escherichia coli at 0.0125 ug/ml; type: organism-based; details: in vivo
[20] = system: Enterobacteria phage lambda; assay: as §2; type: functional
P388 [21] = assay: Antitumor activity against mouse P388 cells allografted CDF mouse assessed as increase in maximum survival time at 6.4 mg/kg treated on days 1 and 5 following tumor implantation relative to saline treated control; type: functional; method in brief: as §4
Escherichia coli [22] = assay: Toxicity in lambda-bacteriophage infected Escherichia coli at 3.1 ug/ml; type: organism-based; details: in vivo

| SMILES | Ratio [1] | diameter of the inhibition zone (DIZ) (Klebsiella pneumoniae) | diameter of the inhibition zone (DIZ) (Micrococcus luteus) | diameter of the inhibition zone (DIZ) (Bacillus subtilis) | diameter of the inhibition zone (DIZ) (Staphylococcus aureus [2]) | diameter of the inhibition zone (DIZ) [3] | Ratio [4] | diameter of the inhibition zone (DIZ) (Escherichia coli [5]) | diameter of the inhibition zone (DIZ) (Enterococcus faecalis) | diameter of the inhibition zone (DIZ) (Escherichia coli [6]) | Ratio [7] | diameter of the inhibition zone (DIZ) (Staphylococcus aureus [8]) | Ratio [9] | Ratio [12] | Activity (Escherichia coli [13]) | also measured |
| --- | --- | --- | --- | --- | --- | --- | --- | --- | --- | --- | --- | --- | --- | --- | --- | --- |
| COC1=C(C)C(=O)c2c(c(COC(N)=O)c3n2CC[C@H]3O)C1=O | 6.9 | 0 mm | 14 mm | 19 mm | 17 mm | 0 mm | 1.3 | 0 mm | 17 mm | 0 mm | 2.9 | 17 mm | – | – | – | – |
| CNC(=O)OCc1c2c(n3c1[C@H](NC(C)=O)[C@H](OC(C)=O)C3)C(=O)C(C)=C(OC)C2=O (relative stereo) | – | 0 mm | 13 mm | 14 mm | 13 mm | 0 mm | 1.1 | 0 mm | 13 mm | 0 mm | 1.6 | 15 mm | 1.2 | 1.6 | – | Activity (P388 [10]): inactive; Ratio [11]: 1.4 |
| COC1=C(C)C(=O)c2c(c(COC(N)=O)c3n2C[C@@H](NC(C)=O)[C@H]3OC(C)=O)C1=O | 1.6 | 0 mm | 9 mm | 0 mm | 5 mm | 0 mm | 0.8 | 0 mm | 0 mm | 0 mm | 1.1 | 5 mm | – | – | – | – |
| COC1=C(C)C(=O)C2=C(C1=O)[C@@H](COC(N)=O)[C@@]1(OC)[C@H]3N[C@H]3CN21 [MITOMYCIN A] | – | 16 mm | >25 mm | >22 mm | 23 mm | 21 mm | – | 8 mm | 21 mm | 13 mm | – | 24 mm | 31.1 | 7.4 | Toxic | Activity (Escherichia coli [14]): Toxic; survival at 3.2 mg/kg (P388 [15]): 80%; Activity [16]: Active; Activity [17]: Active; Activity (Escherichia coli [18]): Toxic; Activity (Escherichia coli [19]): Toxic; Activity [20]: Active |
| COC1=C(C)C(=O)c2c(c(COC(N)=O)c3n2CC[C@H]3OC(C)=O)C1=O | 24.5 | 0 mm | 14 mm | 23 mm | 15 mm | 7 mm | 4.3 | 0 mm | 16 mm | 1 mm | 13.2 | 17 mm | – | – | – | survival at 6.4 mg/kg (P388 [21]): 65% |
| COC1=C(C)C(=O)c2c(c(COC(N)=O)c3n2C[C@@H](N)[C@H]3O)C1=O | 16.7 | 0 mm | 9 mm | 8 mm | 9 mm | 4 mm | 1.4 | 0 mm | 6 mm | 2 mm | 4.1 | 11 mm | – | – | Toxic | Activity (Escherichia coli [22]): Toxic |
